Assay results as given in PubChem BioAssay AID463145 (The Scripps Research Institute Molecular Screening Center, 2010).
Activity calls are given as the source filed them.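 How the source made its calls: active means FXR activation with a fold change above 2; inactive means the rest.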

molecular target: Bile acid receptor (Homo sapiens) (UniProt Q96RI1); assay: FXR activators in GAL4 reporter cells, late-stage follow-up, selectivity assay for RORA inverse agonist project, cell-based, luciferase luminescence, assay provider, powder samples (AID 463145); conditions: HEK293T GAL4-FXR LBD luciferase reporter, 18-24 h; at 10 µM; active compounds read high
Sequence (Q96RI1 whole entry, looked up, the tested form may be a part): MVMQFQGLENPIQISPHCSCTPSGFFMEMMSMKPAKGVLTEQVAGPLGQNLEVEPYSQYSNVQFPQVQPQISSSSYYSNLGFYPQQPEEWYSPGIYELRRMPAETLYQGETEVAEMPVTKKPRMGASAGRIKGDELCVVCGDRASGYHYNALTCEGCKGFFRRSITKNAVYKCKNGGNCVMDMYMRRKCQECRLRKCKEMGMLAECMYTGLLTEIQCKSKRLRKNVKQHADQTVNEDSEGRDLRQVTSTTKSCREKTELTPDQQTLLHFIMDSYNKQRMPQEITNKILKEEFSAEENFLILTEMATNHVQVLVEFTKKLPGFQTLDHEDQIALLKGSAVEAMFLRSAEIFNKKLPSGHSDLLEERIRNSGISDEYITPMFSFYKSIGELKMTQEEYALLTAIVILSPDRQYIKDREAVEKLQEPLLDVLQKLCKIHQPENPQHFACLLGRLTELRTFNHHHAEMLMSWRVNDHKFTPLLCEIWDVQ
Procedure, shortened: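 Controls: DMSO vehicle wells | Assay system: HEK293T cells cotransfected with GAL4-FXR LBD and UAS-luciferase reporter | Compound dosing: Single nominal compound dose of 10 µM | Measured by: Luminescence from luciferase reporter | Timing: 20 h compound treatment | Replication: Mean of six replicates per compound | Read-out: Fold change versus DMSO vehicle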

Fold change, inactive:
O=C(Nc1ccc(C(O)(C(F)(F)F)C(F)(F)F)cc1)c1c(F)cccc1F 1.06
O=C(Nc1ccc(C(O)(C(F)(F)F)C(F)(F)F)cc1)c1ccc(Cl)cc1 1.14
O=C(Nc1ccc(C(O)(C(F)(F)F)C(F)(F)F)cc1)c1ccccc1C(F)(F)F 0.846
O=C(Nc1ccc(C(O)(C(F)(F)F)C(F)(F)F)cc1)c1ccc(F)cc1F 1.52
O=C(Nc1ccc(C(O)(C(F)(F)F)C(F)(F)F)cc1)c1ccc(F)cc1Cl 1.07
O=S(=O)(Nc1ccc(C(O)(C(F)(F)F)C(F)(F)F)cc1)c1cccs1 1.21
